Source: PubChem BioAssay (several laboratories)
Shown are actives, neighbours in structure and some others; about 2.6% of the full set was active somewhere.
Calb FLC = C. albicans growth inhibition with fluconazole, primary screen, CaCi-2 strain, Alamar Blue fluorescence; C. albicans CaCi-2 (fluconazole-resistant clinical isolate) + fluconazole, 48 h; growth inhibition, % (concentration not given with the values); hit rate 0.57% among 300,000; AID 1979, 2009;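 active = growth inhibition above about 58% in most replicates, limit read from the data, passing the limit was not always enough; inconclusive = exactly half the replicates above a set limit; inactive = most replicates below a set limit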;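 also: all wells also contain fluconazole at 8 µg/ml as a sub-toxic cotreatment; 0% = median of DMSO wells and 100% = median of geldanamycin control wells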
ARFGAP1 inh = inhibitors of rat ARFGAP1 GAP activity, primary screen, biochemical, fluorescence polarization, GDP tracer; Arfgap1-stimulated ARF1 GTP hydrolysis, GDP FP detection; inhibition, % at 16.5 µM; hit rate 0.26% among 360,000; AID 651572, 2012;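 active = inhibition above a per-plate limit, mean inhibition of low control wells plus 3 SD, cut at about 25% in these data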;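 also: 0% = DMSO wells with enzyme and 100% = wells lacking Arfgap1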
Target sequence (Q62848 1-136 limits assumed): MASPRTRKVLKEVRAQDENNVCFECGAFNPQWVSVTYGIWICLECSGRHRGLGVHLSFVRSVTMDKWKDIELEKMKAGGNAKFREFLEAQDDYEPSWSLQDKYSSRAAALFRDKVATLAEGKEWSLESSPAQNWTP
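Replicates: Single well per compound | Assay system: Truncated rat Arfgap1 GAP domain | Control set: No-Arfgap1 wells (100%) versus DMSO full-reaction wells (0%) | Times: Enzyme reaction 120 min at 25 °C after 20 min preincubation | Reagent: Human ARF1(Δ1-17)-GTP substrate | Measured by: Tracer-displacement fluorescence polarization with EDTA stop, 620/688 nm | Measure: Percent inhibition of Arfgap1-stimulated GTP hydrolysis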
IMP-1 inhibitor = IMP-1 metallo-beta-lactamase inhibitors, primary screen, biochemical, epi-absorbance readout, Pseudomonas aeruginosa enzyme; metallo-beta-lactamase IMP-1 (Pseudomonas aeruginosa); hit rate 0.45% among 290,000; purified IMP-1, nitrocefin hydrolysis, epi-absorbance fluorescence; inhibition, % at 5.6 µM;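 active = inhibition above the mean plus 3 SD of all compounds in the same screening run, cut at about 4.5% in these data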;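 also: 0% = IMP-1 with DMSO and 100% = DMSO wells lacking enzyme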
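Material – recombinant IMP-1 enzyme, purified · Amount – IMP-1 0.2 nM before substrate addition · Medium – HEPES buffer pH 7.1 with ZnSO4 and Brij 35 · Timing – 25 °C, 15 min preincubation, 25 min reaction · Measured by – plate fluorescence quenching by hydrolysis product, ex 480/em 530 nm · Read-out – percent enzyme inhibition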
VIM-2 inhibitor = VIM-2 metallo-beta-lactamase inhibitors, primary screen, biochemical, epi-absorbance readout, Pseudomonas aeruginosa enzyme; purified VIM-2, nitrocefin hydrolysis, epi-absorbance fluorescence; inhibition, % at 5.6 µM; hit rate 0.89% among 290,000;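 active = inhibition above the mean of all tested compounds plus 3 SD, cutoff set per screening run, cut at about 7.5% in these data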;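 also: red hydrolysis product quenches plate fluorescence so inhibitors raise well fluorescence; 0% = enzyme with DMSO and 100% = DMSO without enzyme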
ASAP1 inh = inhibitors of human ASAP1 ArfGAP activity, primary screen, biochemical, fluorescence polarization; Arf-GAP with SH3 domain, ANK repeat and PH domain-containing protein 1 (Homo sapiens), …; ASAP1-stimulated ARF1 GTP hydrolysis, GDP FP detection; inhibition, % at 16.5 µM; hit rate 0.19% among 360,000; AID 624377, 2012; in the data active = inhibition above about 25%;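 also: 0% = vehicle with enzyme and substrate and 100% = no enzyme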
PHOSPHO1 block = PubChem AID 1565. Phosphoethanolamine/phosphocholine phosphatase (Homo sapiens), Q8TCT1. recombinant PHOSPHO1, absorbance phosphatase assay. inhibition, % at 13.3 µM. hit rate 1.1% among 290,000; in the data active = inhibition above about 60%
Target sequence (Q8TCT1 whole entry, looked up): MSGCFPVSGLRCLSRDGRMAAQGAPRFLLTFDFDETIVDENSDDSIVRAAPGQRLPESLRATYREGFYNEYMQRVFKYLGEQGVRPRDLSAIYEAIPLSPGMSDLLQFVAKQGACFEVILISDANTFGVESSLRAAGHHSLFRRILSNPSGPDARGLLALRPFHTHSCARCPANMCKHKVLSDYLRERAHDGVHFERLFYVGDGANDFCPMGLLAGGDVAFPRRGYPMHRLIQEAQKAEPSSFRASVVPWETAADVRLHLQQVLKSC
ASAP1 inh confirm = ASAP1 GAP activity inhibitors, confirmation, biochemical, fluorescence polarization, human, triplicate; hit rate 37% among 620; shares compounds with ASAP1 inh; inhibition, % at 16.5 µM; AID 624431, 2012; ASAP1-stimulated Arf1 GTPase, GDP fluorescence polarization;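 active = mean inhibition over triplicates exceeds the hit threshold derived for the earlier primary screening run, cut at about 25% in these data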
Numbers without * were called inactive; u = inconclusive; x = no result given.

SMILES	Calb FLC	ARFGAP1 inh	IMP-1 inhibitor	VIM-2 inhibitor	ASAP1 inh	PHOSPHO1 block	ASAP1 inh confirm
Cc1ccc(C2=NC(=O)/C(=C/c3cc(O)c(O)c(Br)c3)S2)cc1	x	-10	3	-1	30*	-23	69*
Cc1ccc(Cl)cc1Nc1nc(-c2sc(NC(=O)c3cccc(Cl)c3)nc2C)cs1	3	x	0	-6	x	-32	x
COc1cccc(NC(=O)C2(C)CCN2Cc2ccc(OC)c3ccccc23)c1 (configuration not stated)	x	24	x	x	29*	x	4
COC(=O)[C@]12C[C@H](CC(=O)NCC3CCCCC3)C(=O)N(Cc3ccc4c(c3)OCO4)C1=C[C@H](COCc1ccccc1)O[C@@H]2C	x	-7	x	x	4	x	x
CN1/C(=C\C(=O)C[n+]2cccc(C(N)=O)c2)C(C)(C)c2ccccc21	16	5	0	1	1	8	x
CC1CCN(C(=O)Cn2cc(S(=O)(=O)CC(=O)N3CCOCC3)c3ccccc32)CC1	5	-7	-1	0	-8	-1	x
CC(=O)Oc1ccc2ccccc2c1C(NC(=O)Cc1ccccc1)c1ccc(Cl)cc1 (configuration not stated)	u	2	-1	-1	140*	-13	6
O=C(O)C1Nc2c(O)cccc2C2C=CCC12 (configuration not stated)	x	-3	-2	12*	26*	-6	20
COc1cc(/C=C2/SC(N)=NC2=O)ccc1Oc1ccc([N+](=O)[O-])cc1[N+](=O)[O-]	0	-4	0	1	29*	6	49*
COn1c(SC2CCCCC2)nc2ccccc2c1=O	38	-9	-3	-1	74*	-8	-3
COc1ccc(OCc2n(CC(=O)OC3CC(C)CCC3C(C)C)c3ccccc3[n+]2C)cc1 (configuration not stated)	-1	-3	-4	-4	-7	47	x
CSC1=NSC2=NC(=O)/C(=C/c3coc4ccccc4c3=O)C(=N)N12	x	-6	0	0	4	5	x
COc1ccc(Br)cc1C(=O)NC(=S)Nc1ccc(CN2CCOCC2)cc1	-3	12	1	4	27*	17	2
Cc1ccc(C=NNC(=O)c2cc(-c3cccnc3)nc3ccccc23)o1	x	3	x	x	25*	x	10
Oc1cccc(Nc2nc(-c3ccccc3)nc3ccccc23)c1	4	19	-2	0	27*	46	28*
CCOc1ccc(NS(=O)(=O)c2ccc(NC(=S)NC(=O)C(C)C)cc2)cc1	0	1	-1	-5	5	8	x
COc1ccc(-n2nc(C(=O)NCC(=O)Nc3ccccn3)c3ccccc3c2=O)cc1Cl	5	12	-3	-2	51*	3	61*
Cn1c2ccc(Cl)cc2c2nc3ccccc3nc21	15	14	-4	-2	1	5	x
CC(=O)Nc1ccc(C(=O)Nc2cccc(-c3cnc4ccccc4n3)c2)cc1	-3	1	-3	-6	40*	-5	80*
COc1ccc(CCNC(=O)C(F)(F)F)cc1S(N)(=O)=O	x	-11	x	x	-3	x	x
CC(=O)Nc1cc(-c2ccc(S(C)(=O)=O)cc2)cn2c(-c3ccc(F)c(Cl)c3)cnc12	x	-6	x	x	5	x	x
CN(C)c1ccnc2sc(C(=O)c3ccc(Br)cc3)c(N)c12	17	0	1	-1	0	42	x
CCCNC(=O)Cn1cnc2sc(C(=O)N3CCCC(C(=O)OCC)C3)c(C)c2c1=O (configuration not stated)	0	x	-3	0	x	13	x
Nc1ccc(Oc2cccc(Oc3ccc(N)cc3)c2)cc1	116*	15	-2	-3	28*	-8	16
c1ccc(Cn2cc(CCOCc3ccccn3)c3ccccc32)cc1	x	3	x	x	-5	x	x
SMILES	Calb FLC	ARFGAP1 inh	IMP-1 inhibitor	VIM-2 inhibitor	ASAP1 inh	PHOSPHO1 block	ASAP1 inh confirm
COc1ccc(/C=C2\Oc3cc(OC(=O)N4CCOCC4)ccc3C2=O)cc1	-6	21	-2	-4	33*	-2	70*
Cc1cc(NC2=CC(=O)C(=O)c3ccccc32)no1	x	1	x	x	29*	x	10
Oc1oc(-c2ccccc2Br)nc1C=Nc1ccc(Br)cn1	-4	8	-3	-2	51*	6	110*
CC(C)C[C@H]1COc2ccc(Cl)cc2S(=O)(=O)N1C[C@H](NC(=O)OC(C)(C)C)C(C)C	x	-9	x	x	12	x	x
Fc1cccc(Cl)c1CN1CCN(c2ncc(Cc3ccccc3)cn2)CC1	x	3	x	x	4	x	x
Clc1ccc(N2COC3c4cccc5cccc(c45)C32)cc1 (configuration not stated)	-4	7	1	-4	4	-11	x
CC(=O)c1ccc(OC2(C)CCN(CCOc3ccc(C)cc3)C2)cc1 (configuration not stated)	x	-8	x	x	2	x	x
O=[N+]([O-])c1ccc(OCCOc2ccccc2/C=N/n2cnnc2)cc1	1	-2	-1	-2	37*	45	46*
O=C(Nc1ccc(Cn2cccn2)cc1)c1ccc(COc2cccc(Br)c2)cc1	0	20	-5	-2	29*	-23	7
CCCS(=O)(=O)c1c(S(=O)(=O)CCC)c2cnccn2c1C(=O)c1ccc(Cl)cc1	14	-5	-2	-1	27*	4	7
CCN(CC)CCn1c(=S)[nH]c2cc(C(=O)N3CC(C)CC(C)C3)ccc2c1=O (configuration not stated)	3	5	-2	-2	7	13	x
Cc1ccc(S(=O)(=O)Nc2ccc(NC(=O)c3cccs3)cc2)cc1	9	6	-3	-2	25*	13	7
O=c1c2c(nc3c(-c4ccccc4)c[nH]n13)CCC2	-2	-3	-3	-2	1	45	x
C=CCN=C1NC(c2cccc(Cl)c2)C(C(=O)OC)=C(C)N1Cc1cccc(C(F)(F)F)c1 (configuration not stated)	x	0	x	x	-7	x	x
